Laboratory results reported in paper PMC4281931 (Anticancer research, 2013).

Target: PARP-1 (poly ADP-ribose polymerase) (Homo sapiens, UniProt P09874)
Experiment: PARP-1 chemiluminescent assay kit
Format: biochemical
Conditions: read-out: % (inhibition at 21.35 μM)
Summary of the method: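 Human PARP-1 activity was measured with a chemiluminescent kit, run per the maker's protocol. PARP-1 incorporates biotinylated NAD into biotinyl-poly(ADP-ribose) on immobilized histone substrate. The biotinylated substrate was incubated with the test compound at several concentrations in assay buffer containing PARP-1 enzyme. The read-out was chemiluminescence.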

Chain of PARP-1 (poly ADP-ribose polymerase) (P09874 2-1014): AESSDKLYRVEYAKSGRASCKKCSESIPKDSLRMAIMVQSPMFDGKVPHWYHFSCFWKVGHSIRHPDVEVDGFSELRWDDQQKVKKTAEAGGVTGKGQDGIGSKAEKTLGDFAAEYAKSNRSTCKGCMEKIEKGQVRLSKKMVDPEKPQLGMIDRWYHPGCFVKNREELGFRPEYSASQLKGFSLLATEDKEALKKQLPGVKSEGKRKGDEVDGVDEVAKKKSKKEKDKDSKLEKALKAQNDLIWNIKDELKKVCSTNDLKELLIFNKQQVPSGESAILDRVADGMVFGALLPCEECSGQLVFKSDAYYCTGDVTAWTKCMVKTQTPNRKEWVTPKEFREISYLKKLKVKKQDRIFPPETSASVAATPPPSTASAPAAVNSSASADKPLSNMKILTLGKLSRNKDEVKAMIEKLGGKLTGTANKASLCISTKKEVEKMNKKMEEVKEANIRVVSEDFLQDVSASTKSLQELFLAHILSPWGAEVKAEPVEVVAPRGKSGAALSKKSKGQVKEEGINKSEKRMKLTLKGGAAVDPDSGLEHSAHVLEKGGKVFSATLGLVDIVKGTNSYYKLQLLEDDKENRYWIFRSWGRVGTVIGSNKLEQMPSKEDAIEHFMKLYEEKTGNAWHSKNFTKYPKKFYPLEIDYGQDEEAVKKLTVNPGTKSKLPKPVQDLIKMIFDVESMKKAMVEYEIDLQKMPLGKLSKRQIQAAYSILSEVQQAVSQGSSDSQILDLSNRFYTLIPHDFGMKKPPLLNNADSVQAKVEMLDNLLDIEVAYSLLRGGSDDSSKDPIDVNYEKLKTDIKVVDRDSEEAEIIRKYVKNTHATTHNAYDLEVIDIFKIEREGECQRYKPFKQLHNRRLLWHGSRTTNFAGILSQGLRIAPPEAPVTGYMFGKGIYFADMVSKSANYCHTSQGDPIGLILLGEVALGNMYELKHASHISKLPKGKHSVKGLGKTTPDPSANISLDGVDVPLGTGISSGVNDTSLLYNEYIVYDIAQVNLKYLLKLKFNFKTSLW

O=C1C[C@@H](c2ccccc2)Oc2c(Cc3ccccc3O)c(O)c(Cc3ccccc3O)c(O)c21 [dichamanetin]
inhibition at 21.35 µM: 96.2%
